# Published values from different studies.
# Organism: Pseudomonas aeruginosa
# Read-out: microbial growth
Compound,test,system,setting,MIC
CCCCC(=O)N1C(=O)/C(=C(/C)O)C(=O)C1CC(C)C (stereo not shown),,PA01,,> 200 µg/mL
CC1(C)SC2C(NC(=O)C(NC(=O)C3=C(O)C(Cc4ccc(O)cc4)NC3=O)c3ccccc3)C(=O)N2C1C(=O)O (stereo not shown),,,,25 µg/mL
O=c1[nH]cc(F)c(=O)[nH]1,broth dilution,,24 h,4 µg/mL
CNC(C)C1CCC(N)C(OC2C(N)CC(N)C(OC3OCC(C)(O)C(NC)C3O)C2O)O1 (stereo not shown),broth dilution,PAO1,,4 µg/mL
CN(C)Cc1ccc2cc3c(c(O)c2c1)C(=O)C1=C(O)[C@]2(O)C(=O)C(C(N)=O)=C(O)[C@@H](N(C)C)[C@@H]2C[C@@H]1C3,broth dilution,ATCC27853,,32 µg/mL
COc1c(C)c(O)c(C)c(O)c1C(=O)/C=C/c1ccccc1,broth dilution,ATCC27853,,1250 µg/mL
CC(C)CC1NC(=O)C(C(=O)NC(C(=O)NC2C(=O)N3C2SC(C)(C)C3C(=O)O)c2ccccc2)=C1O (stereo not shown),,,,12.5 µg/mL
O=C1NN=C(N=Cc2ccccc2O)C1=NNn1c(-c2ccccc2)nc2ccccc2c1=O,broth dilution,,24 h,111 µM
CCCCCCC/C=C/C(=O)N1C(=O)/C(=C(\O)c2ccc(O)cc2)C(=O)C1CC(C)C (stereo not shown),,PA01,,> 200 µg/mL
NC[C@H]1O[C@H](O[C@H]2[C@H](O)[C@@H](O[C@H]3O[C@H](CO)[C@@H](O)[C@H](N)[C@H]3O)[C@H](N)C[C@@H]2N)[C@H](N)C[C@@H]1O,broth dilution,,,13 µM
O=[N+]([O-])c1ccc(-c2nc3cc(F)ccc3[nH]2)o1,broth dilution,ATCC27853,,> 64 µg/mL
CC1=NN(CNc2ccc(Cl)cc2)C(=O)C1=NNn1c(-c2ccccc2)nc2ccccc2c1=O,broth dilution,,24 h,51.5 µM
O=C(CCCCCCCCCC[P+](c1ccccc1)(c1ccccc1)c1ccccc1)Nc1cc(O)c(O)c(O)c1.[Br-],broth dilution,ATCC27853,18 h,> 32 µg/mL
COc1cccc(NCc2ccc(Oc3ccccn3)cc2)c1,,,,> 25 µg/mL
CCCCCCC#Cc1cncc(-c2nnc(SCc3ccc(C#N)cc3)n2C)c1,,,,≥ 20 µg/mL
Cc1ccc2nc(-c3ccc([N+](=O)[O-])cc3)n(Cc3ccccc3)c2c1,broth dilution,ATCC27853,,128 µg/mL
CC(C)Oc1c(NC(=O)c2ccc(NC(=O)[C@H](CC(N)=O)NC(=O)c3ccc(C#Cc4ccc(C#N)cc4)cc3)cc2)ccc(C(=O)Nc2ccc(C(=O)O)cc2)c1O,,PA14,,> 64 µg/mL
CN(C)[C@@H]1C(O)=C(C(N)=O)C(=O)[C@@]2(O)C(O)=C3C(=O)c4c(cc5ccc(CN6CC(F)C6)cc5c4O)C[C@H]3C[C@@H]12,broth dilution,ATCC27853,,32 µg/mL
CC1=NN(CNC(=O)c2ccccn2)C(=O)C1=NNn1c(-c2ccccc2)nc2ccccc2c1=O,broth dilution,,24 h,52 µM
CCCc1nc(N(C)C)c2c(c1O)C(=O)C1=C(O)[C@]3(O)C(=O)C(C(N)=O)=C(O)[C@@H](N(C)C)[C@@H]3C[C@@H]1C2.Cl.Cl,broth dilution,ATCC27853,,> 32 µg/mL
Cc1ccc(C)n1-c1ccc(-c2nnc(-c3c(Cl)cccc3Cl)[nH]2)cc1,broth dilution,ATCC10145,18 h,62.5 µg/mL
CC1(C)SC2C(NC(=O)C(NC(=O)C3=C(O)C4(CC4)NC3=O)c3ccccc3)C(=O)N2C1C(=O)O (stereo not shown),,,,25 µg/mL
CCCCCCC#Cc1cncc(-c2nnc(SCc3ccc(Cl)cc3)n2C2CC2)c1,,,,≥ 20 µg/mL
C[C@H]1COc2c(N3CCN(C)CC3)c(F)cc3c(=O)c(C(=O)O)cn1c23,broth dilution,,,138 µM
CCCCCCC/C=C/C(=O)N1C(=O)/C(=C(\O)C2CCNCC2)C(=O)C1CC(C)C (stereo not shown),,PA01,,25 µg/mL
CCn1cc(C(=O)O)c(=O)c2cc(F)c(N3CCNCC3)cc21,broth dilution,ATCC10145,18 h,> 5 µg/mL
Clc1ccc(NCc2ccc(Oc3ccccn3)cc2)cc1,,,,> 25 µg/mL
O=C(CCCCCC[P+](c1ccccc1)(c1ccccc1)c1ccccc1)Nc1ccc(O)c(O)c1.[Br-],broth dilution,ATCC27853,18 h,> 32 µg/mL
CN(C)[C@@H]1C(O)=C(C(N)=O)C(=O)[C@@]2(O)C(O)=C3C(=O)c4c(cc5ccc(-c6ccccc6)cc5c4O)C[C@H]3C[C@@H]12,broth dilution,ATCC27853,,32 µg/mL
CC(C)Oc1c(NC(=O)c2ccc(NC(=O)[C@H](CC(N)=O)NC(=O)c3ccc(NC(=O)c4ccc(C(F)(F)F)cc4)cc3)cc2)ccc(C(=O)Nc2ccc(C(=O)O)cc2)c1O,,PA14,,> 64 µg/mL
CC(=O)NC1CN(Cc2ccc3cc4c(c(O)c3c2)C(=O)C2=C(O)[C@]3(O)C(=O)C(C(N)=O)=C(O)[C@@H](N(C)C)[C@@H]3C[C@@H]2C4)C1,broth dilution,ATCC27853,,32 µg/mL
CN(C)CCCNc1nc(Cl)c2c(c1O)C(=O)C1=C(O)[C@]3(O)C(=O)C(C(N)=O)=C(O)[C@@H](N(C)C)[C@@H]3C[C@@H]1C2.Cl,broth dilution,ATCC27853,,> 32 µg/mL
CC(C)Oc1c(-n2cc(-c3ccc(NC(=O)C(CC(N)=O)NC(=O)c4ccc(NC(=O)c5ccc(C#N)cc5)cc4)cc3)nn2)ccc(C(=O)Nc2ccc(C(=O)O)cc2)c1O (stereo not shown),,PA14,,8 µg/mL
O=C1C[C@@H](c2ccc(O)cc2)Oc2cc(O)cc(O)c21,broth dilution,PAO1,,128 µg/mL
Cc1ccc(C)n1-c1ccc(-c2nnc(-c3ccc(O)cc3)[nH]2)cc1,broth dilution,ATCC10145,18 h,250 µg/mL
CC(C)Nc1nc(Cl)c2c(c1O)C(=O)C1=C(O)[C@]3(O)C(=O)C(C(N)=O)=C(O)[C@@H](N(C)C)[C@@H]3C[C@@H]1C2.Cl.Cl.Cl,broth dilution,ATCC27853,,> 32 µg/mL
CC(C)Oc1c(NC(=O)c2ccc(NC(=O)[C@H](CC(N)=O)NC(=O)c3cccc(-c4cccc(C#N)c4)c3)cc2)ccc(C(=O)Nc2ccc(C(=O)O)cc2)c1O,,PA14,,> 64 µg/mL
C=CCOc1c(C)c(O)c(C(=O)/C=C/c2ccccc2)c(OC)c1C,broth dilution,ATCC27853,,5000 µg/mL
COc1ccc(NCc2ccc(Oc3ccccn3)cc2)cc1,,,,> 25 µg/mL
CC(C)CCNc1nc(Cl)c2c(c1O)C(=O)C1=C(O)[C@]3(O)C(=O)C(C(N)=O)=C(O)[C@@H](N(C)C)[C@@H]3C[C@@H]1C2.Cl.Cl.Cl,broth dilution,ATCC27853,,> 32 µg/mL
Cc1ccc2nc(-c3ccc([N+](=O)[O-])cc3)n(Cc3ccccc3Cl)c2c1,broth dilution,ATCC27853,,256 µg/mL
CC(C)Oc1c(NC(=O)c2ccc(NC(=O)[C@H](CC(N)=O)NC(=O)c3ccc(NC(=O)c4ccc(NC(=O)c5ccc([N+](=O)[O-])cc5)cc4)cc3)cc2)ccc(C(=O)Nc2ccc(C(=O)O)cc2)c1O,,PA14,,> 64 µg/mL
CN(C)[C@@H]1C(O)=C(C(N)=O)C(=O)[C@@]2(O)C(O)=C3C(=O)c4c(O)c(NC(=O)CNC(C)(C)C)nc(Cl)c4C[C@H]3C[C@@H]12.Cl.Cl.Cl,broth dilution,ATCC27853,,> 32 µg/mL
CC(C)Oc1c(NC(=O)c2ccc(NC(=O)[C@H](CC(N)=O)NC(=O)c3ccc(NC(=O)c4ccc(C#N)cc4)cc3)cc2)ccc(C(=O)Nc2cc(C(=O)O)n(C)c2)c1O,,PA14,,> 64 µg/mL
COc1c(C)c(OC)c2c(c1C)OC(c1ccccc1)CC2=O (stereo not shown),broth dilution,ATCC27853,,5000 µg/mL
COc1cc(C(=O)Nc2ccc(C(=O)N[C@@H](CC(N)=O)C(=O)Nc3ccc(C(=O)Nc4ccc(C(=O)Nc5ccc(C(=O)O)cc5)c(O)c4OC(C)C)cc3)cc2)ccc1C#N,,PA14,,> 64 µg/mL
COc1c(C)c(OS(=O)(=O)c2ccc3ccccc3c2)c(C)c(O)c1C(=O)/C=C/c1ccccc1,broth dilution,ATCC27853,,5000 µg/mL
CN(C)[C@@H]1C(O)=C(C(N)=O)C(=O)[C@@]2(O)C(O)=C3C(=O)c4c(O)c(NC(=O)CNC(C)(C)C)nc(F)c4C[C@H]3C[C@@H]12.Cl.Cl,broth dilution,ATCC27853,,> 32 µg/mL
CC(C)Oc1c(NC(=O)c2ccc(NC(=O)[C@H](CC(N)=O)NC(=O)c3ccc(NC(=O)c4cccc([N+](=O)[O-])c4)cc3)cc2)ccc(C(=O)Nc2ccc(C(=O)O)cc2)c1O,,PA14,,> 64 µg/mL
